Assay results reported in PMC11145139 (RSC Advances, 2024).
In brackets after ≈: the same amount, converted by molar mass. Residues, ends and D or L forms follow the SMILES beside them.

Tests used:
Type in all cases: cell-based
[1] = test system: Pseudomonas aeruginosa MTCC 1688; test: Antibacterial activity, Mueller Hinton Broth microdilution MIC; settings: ratio of MIC values vs Ampicillin (MIC 100 μg mL^−1)
[2] = test system: Streptococcus pyogenes MTCC 442; test: as above; settings: ratio of MIC values vs standard drug (MIC 100 μg mL^−1)
[3] = test system: Candida albicans MTCC 227; test: Antifungal activity, Muller Hinton Broth dilution MIC; settings: for MIC (anti-fungicidal activity) C. a.: Candida albicans MTCC 227, Muller Hinton Broth dilution, Sabouraud's dextrose broth, 28 °C, aerobic, 48 hours, triplicate experiments
Summary of the method: (§1)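 Broth dilution in Mueller Hinton medium. Test compounds were screened in triplicate at 1000, 500, 250 and 200 μg mL−1; actives were diluted further and retested. Fungal growth was followed in Sabouraud's dextrose broth at 28 °C, aerobic, for 48 h. MIC was taken as the lowest concentration preventing visible growth. Nystatin served as reference standard. Stocks were kept at −70 °C in trypticase-soy broth with 20% glycerol and subcultured three times before use.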

[4] = test system: Escherichia coli MTCC 443; test: Antibacterial activity, Mueller Hinton Broth microdilution MIC; settings: for Potency relative to standard drug Ampicillin against E. coli: ratio of MIC values vs Ampicillin (MIC 100 μg mL^−1)
[5] = test system: Aspergillus niger MTCC 282; test: Antifungal activity, Muller Hinton Broth dilution MIC; settings: for MIC (anti-fungicidal activity) A. n.: Aspergillus niger MTCC 282, Muller Hinton Broth dilution, Sabouraud's dextrose broth, 28 °C, aerobic, 48 hours, triplicate experiments
Summary of the method: as §1

[6] = test system: Staphylococcus aureus MTCC 96; test: Antibacterial activity, Mueller Hinton Broth microdilution MIC; settings: vs Ampicillin (MIC 250 μg mL^−1)
[7] = vs Nystatin (active at 100 μg mL^−1)

| Compound | Potency relative to standard drug Ampicillin against P. aeruginosa [1] | Potency relative to standard drug Ampicillin against Streptococcus pyogenes [2] | MIC (anti-fungicidal activity) C. a. [3] | Potency relative to Nystatin against Candida albicans [3, 7] | Potency relative to standard drug Ampicillin against E. coli [4] | MIC (anti-fungicidal activity) A. n. [5] | Potency relative to Nystatin against Aspergillus niger [5, 7] | MIC ([4]; Escherichia coli, MTCC443, 48 h, read-out: MIC (anti-bacterial activity) E. c.) | Potency relative to control drug Ampicillin against Staphylococcus aureus [6] |
| --- | --- | --- | --- | --- | --- | --- | --- | --- | --- |
| CC(C)C[C@H](N)C(=O)N[C@@H](CS)C(=O)N1CCC[C@H]1C(=O)N[C@@H](Cc1c[nH]cn1)C(=O)N[C@@H](CCCNC(=N)N)C(=O)N[C@@H](CS)C(=O)O [Compound 7d, H-Leu-Cys-Pro-His-Arg-Cys-OH] (H-LCPHRC-OH) | 2.5 times | five time more potent | 20 µg/mL (≈ 27.5 µM) | five times more potent | 4 times | 35 µg/mL (≈ 48.1 µM) | almost three times more potent |  |  |
| CC1(C)S[C@@H]2[C@H](NC(=O)[C@H](N)c3ccccc3)C(=O)N2[C@H]1C(=O)O [Ampicillin, reference compound] |  |  |  |  |  |  |  | 100 µg/mL (≈ 286 µM) |  |
| C[C@H](N)C(=O)N[C@@H](CS)C(=O)N1CCC[C@H]1C(=O)N[C@@H](Cc1c[nH]cn1)C(=O)N[C@@H](CCCNC(=N)N)C(=O)N[C@@H](CS)C(=O)O [Compound 7b, H-Ala-Cys-Pro-His-Arg-Cys-OH] (H-ACPHRC-OH) | 2 times |  | 55 µg/mL (≈ 80.2 µM) |  | around 2 times | 50 µg/mL (≈ 72.9 µM) |  |  | almost twice potent |
| N=C(N)NCCC[C@H](NC(=O)[C@H](Cc1c[nH]cn1)NC(=O)[C@@H]1CCCN1C(=O)[C@H](CS)NC(=O)CN)C(=O)N[C@@H](CS)C(=O)O [Compound 7a, H-Gly-Cys-Pro-His-Arg-Cys-OH] (H-GCPHRC-OH) |  |  | 60 µg/mL (≈ 89.3 µM) |  |  | 65 µg/mL (≈ 96.8 µM) |  |  |  |
| C[C@@H]1[C@H](O)[C@@H](C)/C=C/C=C/CC/C=C/C=C/C=C/C=C/C(O[C@H]2O[C@H](C)[C@@H](O)[C@H](N)[C@@H]2O)CC2O[C@](O)(CC(O)C(O)CCC(O)CC(O)CC(O)CC(=O)O[C@H]1C)CC(O)C2C(=O)O (some centres unmarked) [Nystatin, reference compound] |  |  | 100 µg/mL (≈ 108 µM) |  |  | 100 µg/mL (≈ 108 µM) |  |  |  |
| N=C(N)NCCC[C@H](NC(=O)[C@H](Cc1c[nH]cn1)NC(=O)[C@@H]1CCCN1C(=O)[C@H](CS)NC(=O)[C@@H](N)Cc1ccc(O)cc1)C(=O)N[C@@H](CS)C(=O)O [Compound 7f, H-Tyr-Cys-Pro-His-Arg-Cys-OH] (H-YCPHRC-OH) | 2 times |  | 40 µg/mL (≈ 51.4 µM) |  | around 2 times | 50 µg/mL (≈ 64.3 µM) |  |  | almost twice potent |
| CC(C)[C@H](N)C(=O)N[C@@H](CS)C(=O)N1CCC[C@H]1C(=O)N[C@@H](Cc1c[nH]cn1)C(=O)N[C@@H](CCCNC(=N)N)C(=O)N[C@@H](CS)C(=O)O [Compound 7c, H-Val-Cys-Pro-His-Arg-Cys-OH] (H-VCPHRC-OH) | 2 times | 2 times | 35 µg/mL (≈ 49 µM) |  | 2.5 times | 40 µg/mL (≈ 56 µM) |  |  | almost twice potent |
| N=C(N)NCCC[C@H](NC(=O)[C@H](Cc1c[nH]cn1)NC(=O)[C@@H]1CCCN1C(=O)[C@H](CS)NC(=O)[C@@H]1CCCN1)C(=O)N[C@@H](CS)C(=O)O [Compound 7e, H-Pro-Cys-Pro-His-Arg-Cys-OH] (H-PCPHRC-OH) |  |  | 50 µg/mL (≈ 70.2 µM) |  | around 2 times | 55 µg/mL (≈ 77.3 µM) |  |  | almost twice potent |
